Test results: ChEMBL document CHEMBL1777764, “Synthesis and evaluation of 1-(1H-indol-3-yl)ethanamine derivatives as new antibacterial agents” (Bioorg Med Chem, 2011)
Values after ≈ are worked out from the molar mass of the structure shown.

Key:
[1] = system: Staphylococcus aureus; experiment: Antibacterial activity against Staphylococcus aureus ATCC 25923 after 18 hrs by broth microdilution method; type: functional; conditions: ATCC 25923, 18 h
In short: (§1)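 MIC by broth microdilution per ISO 20776-1:2006 and CLSI M07-A8. Inoculum 10^6 cfu/ml in Mueller-Hinton broth with compound serially diluted, final concentrations 2 to 128 ug/ml, duplicate rows, no-drug growth control. Incubation 18 h at 37 °C. MIC taken as lowest concentration giving complete inhibition of visible growth. Each compound tested at least twice.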

[2] = system: Staphylococcus aureus; experiment: Antibacterial activity against Staphylococcus aureus ATCC 29213 after 18 hrs by broth microdilution method; type: functional; conditions: ATCC 29213, 18 h; in short: as §1
[3] = system: Staphylococcus aureus; experiment: Antibacterial activity against Staphylococcus aureus ATCC 9144 after 18 hrs by broth microdilution method; type: functional; conditions: ATCC 9144, 18 h; in short: as §1
[4] = system: Staphylococcus aureus; experiment: Antibacterial activity against Staphylococcus aureus ATCC 6538 after 18 hrs by broth microdilution method; type: functional; conditions: ATCC 6538, 18 h; in short: as §1
[5] = system: Staphylococcus aureus; experiment: Antibacterial activity against Staphylococcus aureus CIP 65.6 after 18 hrs by broth microdilution method; type: functional; conditions: CIP 65.6, 18 h; in short: as §1
[6] = system: Staphylococcus aureus; experiment: Antibacterial activity against Staphylococcus aureus CIP 103428 after 18 hrs by broth microdilution method; type: functional; conditions: CIP 103428, 18 h; in short: as §1
[7] = system: Staphylococcus aureus; experiment: Antibacterial activity against methicillin-resistant Staphylococcus aureus CIP 65.25 after 18 hrs by broth microdilution method; type: functional; conditions: CIP 65.25, 18 h
In short: (§2)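 Broth microdilution following ISO 20776-1:2006 and CLSI M07-A8, in Mueller-Hinton broth. Inoculum was 10^6 cfu/ml, with compound serial dilutions spanning 2 to 128 ug/ml and a compound-free growth control well. Plates were incubated 18 h at 37 °C. MIC was the lowest concentration giving complete inhibition of visible growth. Each compound was tested at least twice.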

[8] = system: Staphylococcus aureus; experiment: Antibacterial activity against methicillin-resistant Staphylococcus aureus ATCC 33592 after 18 hrs by broth microdilution method; type: functional; conditions: ATCC 33592, 18 h; in short: as §2
[9] = system: Staphylococcus aureus; experiment: Antibacterial activity against vancomycin intermediate Staphylococcus aureus […] after 18 hrs by broth microdilution method; type: functional; in short: as §2
[10] = system: Staphylococcus epidermidis; experiment: Antibacterial activity against Staphylococcus epidermidis ATCC 12228 after 18 hrs by broth microdilution method; type: functional; conditions: ATCC 12228, 18 h; in short: as §1
[11] = system: Staphylococcus epidermidis; experiment: Antibacterial activity against Staphylococcus epidermidis CIP 81.55 after 18 hrs by broth microdilution method; type: functional; conditions: CIP 81.55, 18 h; in short: as §1
[12] = system: Staphylococcus epidermidis; experiment: Antibacterial activity against Staphylococcus epidermidis CIP 103627 after 18 hrs by broth microdilution method; type: functional; conditions: CIP 103627, 18 h; in short: as §1
[13] = system: Streptococcus pneumoniae; experiment: Antibacterial activity against Streptococcus pneumoniae ATCC 49619 after 18 hrs by broth microdilution method; type: functional; conditions: ATCC 49619, 18 h
In short: (§3)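 MIC by broth microdilution per ISO 20776-1:2006 and CLSI M07-A8. Inoculum 10^6 cfu/ml in Mueller-Hinton broth […]. Compound serially diluted, final 2 to 128 ug/ml, duplicate rows, no-drug growth control. Read after 18 h at 37 °C as lowest concentration fully inhibiting visible growth. At least two experiments.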

[14] = system: Streptococcus pneumoniae; experiment: Antibacterial activity against Streptococcus pneumoniae ATCC 6303 after 18 hrs by broth microdilution method; type: functional; conditions: ATCC 6303, 18 h; in short: as §3
[15] = system: Streptococcus agalactiae; experiment: Antibacterial activity against Streptococcus agalactiae ATCC 12400 after 18 hrs by broth microdilution method; type: functional; conditions: ATCC 12400, 18 h; in short: as §2
[16] = system: Streptococcus pyogenes; experiment: Antibacterial activity against Streptococcus pyogenes CIP 104226 after 18 hrs by broth microdilution method; type: functional; conditions: CIP 104226, 18 h; in short: as §2
[17] = system: Streptococcus mitis; experiment: Antibacterial activity against Streptococcus mitis CIP 103335 after 18 hrs by broth microdilution method; type: functional; conditions: CIP 103335, 18 h
In short: (§4)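 Broth microdilution following ISO 20776-1:2006 and CLSI M07-A8, in Mueller-Hinton broth […]. Inoculum was 10^6 cfu/ml, with compound serial dilutions spanning 2 to 128 ug/ml and a compound-free growth control well. Plates were read after 18 h at 37 °C. MIC was the lowest concentration with no visible growth. Each compound was tested at least twice.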

[18] = system: Enterococcus faecium; experiment: Antibacterial activity against Enterococcus faecium CIP 54.32 after 18 hrs by broth microdilution method; type: functional; conditions: CIP 54.32, 18 h; in short: as §2
[19] = system: Enterococcus faecalis; experiment: Antibacterial activity against Enterococcus faecalis ATCC 29212 after 18 hrs by broth microdilution method; type: functional; conditions: ATCC 29212, 18 h; in short: as §2
[20] = system: Escherichia coli; experiment: Antibacterial activity against Escherichia coli ATCC 25922 after 18 hrs by broth microdilution method; type: functional; conditions: ATCC 25922, 18 h; in short: as §2
[21] = system: Haemophilus influenzae; experiment: Antibacterial activity against Haemophilus influenzae ATCC 49766 after 18 hrs by broth microdilution method; type: functional; conditions: ATCC 49766, 18 h; in short: as §4
[22] = system: KB; experiment: Cytotoxicity against human KB cells at 10 uM; type: cell-based
[23] = system: HCT-116; experiment: Cytotoxicity against human HCT116 cells at 10 uM; type: cell-based; conditions: hct-116, 10 µM
[24] = system: MRC5; experiment: Cytotoxicity against human MRC5 cells at 10 uM; type: cell-based; conditions: mrc5, 10 µM
[25] = system: KB; experiment: Cytotoxicity against human KB cells at 1 uM; type: cell-based
[26] = system: HCT-116; experiment: Cytotoxicity against human HCT116 cells at 1 uM; type: cell-based; conditions: hct-116, 1 µM
[27] = system: MRC5; experiment: Cytotoxicity against human MRC5 cells at 1 uM; type: cell-based; conditions: mrc5, 1 µM
[28] = system: Klebsiella pneumoniae; experiment: microbe, parasite or virus in culture; conditions: ATCC 35657, 18 h
[29] = system: Enterobacter cloacae; experiment: microbe, parasite or virus in culture; conditions: ATCC 13047, 18 h
[30] = system: Serratia marcescens; experiment: microbe, parasite or virus in culture; conditions: CIP 103551, 18 h
[31] = system: Pseudomonas aeruginosa; experiment: microbe, parasite or virus in culture; conditions: CIP 5933, 18 h
[32] = system: Acinetobacter baumannii; experiment: microbe, parasite or virus in culture; conditions: ATCC 19606 = CIP 70.34 = JCM 6841, 18 h

| Compound | MIC [1] [µg/mL] | MIC [2] [µg/mL] | MIC [3] [µg/mL] | MIC [4] [µg/mL] | MIC [5] [µg/mL] | MIC [6] [µg/mL] | MIC [7] [µg/mL] | MIC [8] [µg/mL] | MIC [9] [µg/mL] | MIC [10] [µg/mL] | MIC [11] [µg/mL] | MIC [12] [µg/mL] | MIC [13] [µg/mL] | MIC [15] [µg/mL] | MIC [16] [µg/mL] | MIC [17] [µg/mL] | MIC [18] [µg/mL] | MIC [19] [µg/mL] | MIC [20] [µg/mL] | MIC [21] [µg/mL] | other results |
| --- | --- | --- | --- | --- | --- | --- | --- | --- | --- | --- | --- | --- | --- | --- | --- | --- | --- | --- | --- | --- | --- |
| Cl.Cl.Cl.NCC(NO)c1c[nH]c2ccc(Cl)cc12 (stereo unspecified) | 16 | 16 | 16 | 16 | 16 | 16 | 16 | 16 | 16 | 16 | 16 | 16 | 64 | 128 | 128 | 128 | > 128 | > 128 | 64 | 128 | MIC [14]: 64 µg/mL; Activity [22]: Non-toxic; Activity [23]: Non-toxic; Activity [24]: Non-toxic; Activity [25]: Non-toxic; Activity [26]: Non-toxic; Activity [27]: Non-toxic; MIC [28]: 128 µg/mL; MIC [29]: 128 µg/mL; MIC [30]: 128 µg/mL; MIC [31]: 128 µg/mL; MIC [32]: 128 µg/mL |
| Cl.Cl.NCC(NO)c1c[nH]c2ccccc12 (stereo unspecified) | 32 | 32 | 32 | 32 | 32 | 32 | 64 | 64 | 32 | 32 | 32 | 32 | > 128 | > 128 | > 128 | > 128 | > 128 | > 128 | > 128 | > 128 | MIC [14]: > 128 µg/mL; Activity [22]: Non-toxic; Activity [23]: Non-toxic; Activity [24]: Non-toxic; Activity [25]: Non-toxic; Activity [26]: Non-toxic; Activity [27]: Non-toxic; MIC [28]: > 128 µg/mL; MIC [29]: > 128 µg/mL; MIC [30]: > 128 µg/mL; MIC [31]: > 128 µg/mL; MIC [32]: > 128 µg/mL |
| O=C(O)c1cn(C2CC2)c2cc(N3CCNCC3)c(F)cc2c1=O [CIPROFLOXACIN] | 0.5 (≈ 1.51 µM) | 0.5 (≈ 1.51 µM) | 0.5 (≈ 1.51 µM) | 0.5 (≈ 1.51 µM) | 0.5 (≈ 1.51 µM) | 0.5 (≈ 1.51 µM) |  |  | 32 (≈ 96.6 µM) | 0.25 (≈ 0.754 µM) | 0.25 (≈ 0.754 µM) | 0.25 (≈ 0.754 µM) |  | 0.25 (≈ 0.754 µM) | 0.25 (≈ 0.754 µM) | 0.25 (≈ 0.754 µM) | 1 (≈ 3.02 µM) | 1 (≈ 3.02 µM) | 0.064 (≈ 0.193 µM) | 0.5 (≈ 1.51 µM) |  |
